From PubChem
FGF22 binding: FGF22 (human) thermal shift binding. Q9HCT0. recombinant FGF22 thermal shift, SYPRO orange fluorescence; percent of sucrose octasulfate shift, DMSO zero. activity (Tm shift, normalised), % at 9.99 µM. 340,000 compounds, 1.5% hits. AID 651658;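 active means mean Tm shift, scaled 0 neutral to 100 positive control, at about 1.3% or above, every replicate too, limit read from the data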
Target sequence (Q9HCT0 whole entry, looked up): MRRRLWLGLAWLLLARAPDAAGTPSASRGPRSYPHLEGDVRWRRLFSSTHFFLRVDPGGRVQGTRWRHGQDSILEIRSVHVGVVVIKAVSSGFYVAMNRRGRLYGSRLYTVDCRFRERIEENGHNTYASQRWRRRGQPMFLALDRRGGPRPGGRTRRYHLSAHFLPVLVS
ZTA counter: blocks Epstein-Barr virus ZTA, an EBNA-1 counter-screen; inhibition, % at 11 µM; ZTA-DNA binding, fluorescence polarization; 320,000 compounds, 0.15% hits; P03206; AID 2234; in the data active means inhibition above about 33%
Target sequence (P03206 whole entry, looked up): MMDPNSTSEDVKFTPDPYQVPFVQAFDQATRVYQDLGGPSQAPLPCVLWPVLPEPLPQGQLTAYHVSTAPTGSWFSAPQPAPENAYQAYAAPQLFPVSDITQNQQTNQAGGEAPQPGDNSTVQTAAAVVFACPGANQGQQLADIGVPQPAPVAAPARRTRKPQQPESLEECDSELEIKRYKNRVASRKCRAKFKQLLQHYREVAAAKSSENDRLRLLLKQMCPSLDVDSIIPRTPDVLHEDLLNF
EBNA-1 inhibitor: blocks EBNA-1 binding to DNA; EBNA-1 DNA binding, fluorescence polarization; inhibition, % at 14.8 µM; 300,000 compounds, 0.34% hits; in the data active means inhibition above about 28%
NS3 helicase inh: HCV NS3 helicase inhibition. AID 1800. NS3 helicase DNA unwinding, Cy5 molecular beacon fluorescence. 290,000 compounds, 0.56% hits. inhibition, % at 10.9 µM;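 active means inhibition above the mean of all tested compounds plus 3 SD, set per campaign, cut at about 35% in these data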;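 further: 0% = DMSO wells and 100% = thioflavine S control wells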
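Assay system – hepatitis C virus NS3 helicase domain fragment enzyme · Buffer or medium – MOPS pH 6.5, MgCl2, DTT, Tween20, BSA · Reagent – Cy5/quencher beacon DNA duplex and ATP to start · Compound – single 10.9 µM dose · Timing – 1 h at 25 °C · Technique – Cy5 beacon fluorescence read at start and 1 h · Measure – % inhibition of unwinding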
GRIN3A LBD mod: modulators (binders) of human NR3A ligand-binding domain; NR3A LBD differential scanning fluorimetry, Tm shift; 0% = protein alone, 100% = glycine-bound protein; Tm shift relative to glycine control, % at 25 µM; 340,000 compounds, 2.5% hits;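 active means melting temperature shift of at least 10% of the positive control shift, at one fixed dose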
DNA FID counter: fluorescent intercalator displacement, NS3 helicase counter-screen; DNA fluorescent intercalator displacement, fluorescence; 290,000 compounds, 0.17% hits; inhibition, % at 7.9 µM; in the data active means inhibition above about 37%;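 further: 0% = vehicle and 100% = reference compound; higher means more ethidium bromide displaced from hairpin DNA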
* = called active by the depositor; . = not tested or not shown. Hits are enriched below; roughly 3.6% of the tested compounds scored in any of these assays.

SMILES	FGF22 binding	ZTA counter	EBNA-1 inhibitor	NS3 helicase inh	GRIN3A LBD mod	DNA FID counter
Cc1ccc(O)c(-c2cc3ccccc3[nH]2)c1	.	-20.1	-4.4	-2.8	22.1*	10.2
Cc1nc(-c2ccc(NC(=O)c3ccc(Br)o3)cc2)cs1	.	8.8	1.4	0.3	19.6*	-18.9
N#C/C(=C\c1c[nH]c2ccc(Br)cc12)c1ccccn1	0.0	-5.7	-6.8	-21.7	22.2*	-3.5
CC(=O)Nc1ccc(Nc2cc(N3CCOCC3)c3nonc3c2[N+](=O)[O-])cc1	.	-13.6	8.0	6.9	-1.1	-3.2
Cc1ccccc1NC(=S)/C(=C(\[O-])c1cc(C)n(Cc2ccccc2Cl)c1C)[n+]1ccccc1	43.0*	8.0	2.4	12.8	-0.7	-7.4
COc1ccc(C(=O)N2CCCC(Nc3ccc(C)c(C)c3)C2)c(OC)n1 (stereo not given)	-0.3	-0.2	-0.3	-7.5	31.7*	-23.8
COc1ccc(CN(C)C[C@@H]2OCCCC[C@H](C)Oc3ccc(NC(=O)NC(C)C)cc3C(=O)N([C@@H](C)CO)C[C@@H]2C)cc1	-0.4	.	.	.	.	.
COc1ccc(NC(=O)N(C)C[C@H]2OCCCC[C@H](C)Oc3ccc(N(C)C)cc3C(=O)N([C@H](C)CO)C[C@@H]2C)cc1	-0.7	.	.	.	.	.
Cn1nc2c(c1C(=O)N1CCCC(C(=O)c3cc(F)ccc3F)C1)CCCC2 (stereo not given)	43.4*	-3.8	9.5	9.6	1.9	-31.5
N/C(=N\OC(=O)c1cccc(Br)c1)c1ccccn1	40.0	-28.2	-6.5	20.6	-16.4	-22.6
O=C(CCSc1ccc(Br)cc1)c1ccc(O)cc1	0.3	-1.2	2.7	4.9	11.9*	0.6
Cc1ccc(NC(=O)c2cccc(NC(=O)/C=C/c3ccco3)c2)cc1C	.	-20.5	-7.9	17.0	15.3*	-11.2
CCOc1ccc(-n2c(=S)sc3c(=O)n(-c4ccc(F)cc4)c(SCC(=O)O)nc32)cc1	.	7.5	2.4	0.9	14.9*	-11.5
C[C@@H]1CN([C@H](C)CO)C(=O)c2cccc(NS(=O)(=O)c3ccc(F)cc3)c2O[C@H]1CN(C)S(=O)(=O)c1ccc(Cl)cc1	-0.2	.	.	.	.	.
C[C@@H]1CCCCO[C@@H](CN(C)C(=O)NC2CCCCC2)[C@H](C)CN([C@@H](C)CO)C(=O)c2cc(NC(=O)CCCN(C)C)ccc2O1	-0.1	.	.	.	.	.
Cc1noc(C)c1NC(=O)Nc1ccc2c(c1)C(=O)N([C@H](C)CO)C[C@@H](C)[C@H](CN(C)Cc1ccc(C(=O)O)cc1)OCCCC[C@@H](C)O2	0.2	.	.	.	.	.
O=C(Nc1cccc(-c2csc(Nc3ccccc3)n2)c1)c1cc([N+](=O)[O-])cc(C(F)(F)F)c1	0.1	17.2	-0.2	9.2	7.9	2.9
COc1ccc(/C=C(\C#N)c2nc3ccc(C)cc3[nH]2)cc1Oc1ccc(C(F)(F)F)cc1[N+](=O)[O-]	.	8.1	-6.1	3.4	18.0*	0.6
CCC(CC)C(=O)Nc1cccc(C(=O)Nc2ccc(S(=O)(=O)Nc3ccc(C)cc3)cc2)c1	.	-19.5	1.2	-11.2	18.8*	-7.3
Cc1ccc(-n2[nH]c(C)c(/C=N/Nc3ccc([N+](=O)[O-])cc3[N+](=O)[O-])c2=O)cc1	0.1	0.2	5.6	15.6	22.2*	4.5
COc1ccc2nc(Nc3nc4cc5c(cc4s3)OCO5)sc2c1	.	-25.5	3.9	8.4	14.4*	-4.6
CNC(=O)C[C@H]1CC[C@H]2[C@H](COc3ccc(NC(=O)c4ccc(OC)cc4)cc3C(=O)N2C)O1	0.0	.	.	.	.	.
COc1cc(OC)c2cc(C(=O)N/N=C/c3ccccc3O)[nH]c2c1	0.3	-0.3	-11.6	9.3	36.6*	-12.1
C[C@H]1C=C(C(=O)Nc2ccccc2)O[C@@H](OCCCCO)C1	0.4	.	.	.	.	.
CN(C)c1ccc(C(=O)NCc2ccc3c(c2)CCO3)cc1	0.1	-0.6	-3.0	-2.2	10.3*	-6.6
SMILES	FGF22 binding	ZTA counter	EBNA-1 inhibitor	NS3 helicase inh	GRIN3A LBD mod	DNA FID counter
O=C(Nc1cccnc1)Nc1cccc(F)c1	-0.1	-12.6	-9.1	13.5	0.4	-0.1
O=C(Nc1ccccc1)c1ccc(F)cc1F	-0.3	-10.8	8.7	.	3.1	.
NC(=O)C1CCN(C(=O)c2cc3c(s2)CCCC3)CC1	43.1*	-15.5	7.5	.	0.7	.
CC(C)c1ccc(NC(=O)C[C@H]2CC[C@H]3[C@@H](COc4ccc(NC(=O)Nc5ccc(F)c(F)c5)cc4C(=O)N3C)O2)cc1	0.2	.	.	.	.	.
C/C(=N/NS(=O)(=O)c1ccc(C)c(C)c1)c1c[nH]c2ccccc12	0.5	.	.	-36.8	38.4*	-7.1
CCOc1cccc(C(=O)Nc2ccc(NC(=O)c3ccccc3)c(C)c2)c1	-0.2	4.8	-0.2	-0.8	0.1	-27.8
COc1cc(C(=O)N/N=c2/sc3ccccc3n2C)cc(OC)c1OC	-0.1	13.9	-8.9	-5.7	-3.7	-18.9
Cc1ccc([N+](=O)[O-])cc1N(CC(=O)Nc1ccc(S(=O)(=O)Nc2cccc(C(F)(F)F)c2)cc1)S(C)(=O)=O	.	-11.7	5.6	-35.0	12.3*	24.3
O=C(C[C@@H]1CC[C@H](NC(=O)c2ccccn2)[C@H](CO)O1)NCc1cccc(F)c1	-0.2	.	.	.	.	.
C[C@H]1CN([C@@H](C)CO)C(=O)c2cc(NC(=O)CCCCCC(=O)Nc3ccccc3N)ccc2O[C@@H]1CN(C)C(=O)Nc1cccc2ccccc12	-0.1	.	.	.	.	.
CS(=O)(=O)c1ccc(C(=O)Nc2ccc(-c3nc4ccccc4[nH]3)cc2)cc1	-0.1	18.3	10.7	-2.7	32.2*	3.0
CCOC(=O)c1c(-c2ccc(OC)cc2)oc2ccc(O)cc12	-0.2	-5.7	5.9	0.5	-5.1	-9.0
CCOc1ccccc1NC(=S)N1CCN(c2ccc(OC)cc2)CC1	0.3	6.7	9.4	-14.5	10.3*	-23.7
Cc1cc(C(=O)Nc2cccc3c2O[C@H](CN(C)C(=O)Nc2ccc(F)cc2)[C@H](C)CN([C@@H](C)CO)C3=O)n(C)n1	-0.1	.	.	.	.	.
Cc1ccc(C#N)c(SCc2ccccc2F)n1	0.1	7.1	0.5	-9.7	-2.5	-11.1
COc1cccc(CN2CC3(C2)CN(C(=O)C2CC2)[C@H](CO)c2[nH]c4cc(OC)ccc4c23)c1	0.0	.	.	.	.	.
COc1ccc(Cl)cc1C(=O)Nc1ccc2c(c1)OCO2	.	-3.0	-14.3	-11.6	27.8*	6.2
COC(=O)C[C@H]1c2ccc(C(F)(F)F)cc2S(=O)(=O)N1Cc1ccccc1	0.0	-0.5	5.0	.	12.9*	.
Cc1ccc(N(CC(=O)Nc2ccccc2C(=O)N2CCOCC2)S(C)(=O)=O)cc1	.	0.5	13.4	13.2	13.1*	-14.7
O=C(NCCCSc1ccccc1)c1cc(Cl)ccc1O	-0.1	.	.	7.0	11.8*	-14.4
COc1ccc(C(=O)CSc2n[nH]c(=O)[nH]c2=O)cc1	42.9*	11.5	8.5	2.4	-1.1	-4.7
C[C@H](O)C#Cc1cnc2c(c1)C(=O)N([C@@H](C)CO)C[C@@H](C)[C@@H](CN(C)C(=O)c1ccccc1F)O2	0.1	.	.	.	.	.
O=C(Nc1ccc(O)cc1)c1cc2ccccc2c(=O)s1	0.3	5.8	6.6	-9.7	23.7*	20.5
